Test [1] concerns the target NAD(P)H dehydrogenase [quinone] 1 (Homo sapiens) (UniProt P15559). The test can be described thus: Ratio of Vmax and Km. Also on record: unit not given here. Put shortly: (§1)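 Purified human DT-diaphorase (4.8 × 10-4 mg) with 1 mM NADH, 55 µM cytochrome c, 0.01 mM dithiothreitol in 0.05 M Tris pH 7.6; quinone in DMSO starts reaction. Run in triplicate at 25 °C, following cytochrome c reduction at 550 nm, no-enzyme background controls. Initial linear rates; KM and Vmax from Hanes plot.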

For test [2] the target is unchanged. The test can be described thus: Kinetic analysis using purified human DT-diaphorase. Put shortly: as §1
The test system of the next test is HT-29. Kind of test: cytotoxic activity against human colon carcinoma HT-29 cell lines. The test is classed as functional. In short, it runs like this:
(§2)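 Clonogenic survival: exponentially growing cells suspended at 1.7-2 × 10^5 cells/mL in serum-free MEM/HEPES, exposed 2 h at 37 °C, 5% CO2 to five final drug concentrations (solvent ethanol or DMSO, at most 1%), washed, plated at 2-3 densities, grown 10 days. Crystal violet-stained colonies of ≥50 cells counted; LC99 from log surviving fraction vs concentration.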

In another test the test system is BE. The test can be described thus: cytotoxic activity against human colon carcinoma BE cell lines. The test is classed as functional. In short, it runs like this: as §2
For test [3], the target named is NAD(P)H dehydrogenase [quinone] 1 (Homo sapiens) (UniProt P15559). The test can be described thus: Ratio of Kcat and Km. Put shortly: as §1
Sequence of NAD(P)H dehydrogenase [quinone] 1 (Homo sapiens) (P15559 whole entry): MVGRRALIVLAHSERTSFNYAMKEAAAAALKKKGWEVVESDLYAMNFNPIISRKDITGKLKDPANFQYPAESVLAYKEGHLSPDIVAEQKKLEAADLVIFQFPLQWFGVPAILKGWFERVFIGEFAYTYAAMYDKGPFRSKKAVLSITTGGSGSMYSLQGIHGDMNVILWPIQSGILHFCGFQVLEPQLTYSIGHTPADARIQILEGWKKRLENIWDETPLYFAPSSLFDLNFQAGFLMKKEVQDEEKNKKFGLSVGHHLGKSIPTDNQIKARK

As to `CC1=C(COP(N)(=O)N(CCCl)CCCl)C(=O)c2ccccc2C1=O` (stereo not drawn), the Ratio turned out to be 0.76 in test [1] and 8.6 in test [3]. Besides, in test [2], the k cat was 78 s⁻¹. For the same compound, the LC99 in the test on HT-29 amounted to 2.1 µM; with BE, 1 µM.

As to `CC(=O)OCC1=CC(=O)c2ccccc2C1=O`, the Ratio was 1.4 in test [1] and 1.6 in test [3]. For the same compound, in test [2], the k cat came out at 280 s⁻¹. Moreover, the LC99 in the test with HT-29 stood at 64 µM; with BE it was 22 µM.

For `O=C1C=C(COP(=O)(NCCCl)NCCCl)C(=O)c2ccccc21`, the results for the Ratio in test [1] and in test [3] were 2.1 and 2.3, respectively. The k cat in test [2] was 88 s⁻¹. The LC99 was determined as 14 µM in the test on HT-29 and 7.8 µM in the test on BE.

On to `CN(CCBr)P(=O)(OCC1=CC(=O)c2ccccc2C1=O)N(C)CCBr`, for which the Ratio was 1.1 in test [1] and 1.3 in test [3]. The k cat in test [2] was 115 s⁻¹. Also, the values for the LC99 in the test with HT-29 and in the test with BE were 4.5 µM and 1.2 µM, respectively.

Consider `CC1=C(COP(N)(=O)N(CCBr)CCBr)C(=O)c2ccccc2C1=O` (stereo not drawn), for which the Ratio in test [1] came to 0.81; in test [3], 9.1. In test [2], this compound had a k cat of 63 s⁻¹. Moreover, the results for the LC99 in the test with HT-29 and in the test on BE were 1.7 µM and 1.2 µM, respectively.

As for `Cn1c(COP(N)(=O)N(CCBr)CCBr)nc2c1C(=O)C=CC2=O` (stereo not drawn), the Ratio was found to be 0.28 in test [1] and 3.1 in test [3]. Moreover, the k cat in test [2] stood at 66 s⁻¹. Besides, the LC99 worked out at 130 µM with HT-29 and 120 µM with BE.

In the case of `CC1=C(COP(=O)(N(C)CCBr)N(C)CCBr)C(=O)c2ccccc2C1=O`, the Ratio in test [1] is 0.44; in test [3], 0.5. In test [2], this compound had a k cat of 180 s⁻¹. In addition, the LC99 in the test with HT-29 amounted to 1.5 µM; in the test on BE, 0.44 µM.

With `CC1=CC(=O)c2ccccc2C1=O`, the values for the Ratio in test [1] and in test [3] were 0.5 and 5.8, respectively. The k cat in test [2] stood at 700 s⁻¹.

In the case of `CN(CCCl)P(=O)(OCC1=CC(=O)c2ccccc2C1=O)N(C)CCCl`, the values for the Ratio in test [1] and in test [3] were 1.2 and 1.4, respectively. This compound had a k cat in test [2] of 190 s⁻¹. Moreover, the LC99 in the test on HT-29 was 4.5 µM; in the test with BE, 2.8 µM.

Regarding `CSC1=C(COP(N)(=O)N(CCCl)CCCl)C(=O)c2ccccc2C1=O` (stereo not drawn), the Ratio came out at 1.1 in test [1] and 1.2 in test [3]. This compound also registered a k cat in test [2] of 72 s⁻¹. Also, the LC99 with HT-29 worked out at 4.2 µM; in the test with BE, 5.9 µM.

Regarding `NP(=O)(OCC1=CC(=O)c2ccccc2C1=O)N(CCCl)CCCl` (stereo not drawn), the results for the Ratio in test [1] and in test [3] were 1.8 and 2, respectively. In addition, in test [2], the k cat worked out at 51 s⁻¹. Also, the LC99 worked out at 11 µM with HT-29 and 13 µM in the test with BE.

`Cn1c(COP(N)(=O)N(CCCl)CCCl)nc2c1C(=O)C=CC2=O` (stereo not drawn): the Ratio came to 0.4 in test [1] and 4.5 in test [3]. In test [2], this compound came in with a k cat of 41 s⁻¹. Further, the results for the LC99 in the test with HT-29 and with BE were 220 µM and 300 µM, respectively.

For `NP(=O)(OCC1=CC(=O)c2ccccc2C1=O)N1CCOCC1` (stereo not drawn), the Ratio in test [1] was determined as 0.83; in test [3], 0.16. In test [2], the k cat was 15 s⁻¹. For the same compound, the results for the LC99 with HT-29 and in the test on BE were 89 µM and 72 µM, respectively.

For `NP(=O)(OCC1=C(Br)C(=O)c2ccccc2C1=O)N(CCCl)CCCl` (stereo not drawn), the Ratio in test [1] worked out at 2.7; in test [3], 3. This compound also displayed a k cat in test [2] of 97 s⁻¹. Besides, the LC99 with HT-29 was 4.1 µM; with BE, 3.3 µM.

As for `NP(=O)(OCC1=CC(=O)c2ccccc2C1=O)N(CCBr)CCBr` (stereo not drawn), the Ratio in test [1] amounted to 2; in test [3] it was 2.2. This compound also yielded a k cat in test [2] of 46 s⁻¹. In addition, the LC99 with HT-29 was determined as 7.8 µM; in the test on BE, 4.6 µM.

These data come from ChEMBL document CHEMBL1133441, “Development of novel quinone phosphorodiamidate prodrugs targeted to DT-diaphorase” (2000).
